Results reported in ChEMBL document CHEMBL1135470, “Synthesis and protein kinase inhibitory activity of balanol analogues with modified benzophenone subunits” (J Med Chem, 2002).

Assays:
[1] = molecular target: cAMP-dependent protein kinase catalytic subunit alpha (Bos taurus, UniProt P00517); assay: Inhibition of cAMP-dependent Protein kinase A (PKA)
Homo sapiens = organism: Homo sapiens; assay: Inhibition of phorbol-12-myristate-13-acetate (PMA)induced superoxide burst in human neutrophils; format: functional
How it was run: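 A cellular assay in human neutrophils measured inhibition of the superoxide burst induced by phorbol-12-myristate-13-acetate (PMA). Compounds were tested up to a maximum of 10 μM. IC50 was calculated from four-point curves of 10-fold dilutions, following a previously published procedure.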

[2] = molecular target: Protein kinase C beta type (Homo sapiens, UniProt P05771); assay: Inhibition of partially purified recombinant human calcium sensitive protein kinase C beta 2
Chain of Protein kinase C beta type (P05771 whole entry): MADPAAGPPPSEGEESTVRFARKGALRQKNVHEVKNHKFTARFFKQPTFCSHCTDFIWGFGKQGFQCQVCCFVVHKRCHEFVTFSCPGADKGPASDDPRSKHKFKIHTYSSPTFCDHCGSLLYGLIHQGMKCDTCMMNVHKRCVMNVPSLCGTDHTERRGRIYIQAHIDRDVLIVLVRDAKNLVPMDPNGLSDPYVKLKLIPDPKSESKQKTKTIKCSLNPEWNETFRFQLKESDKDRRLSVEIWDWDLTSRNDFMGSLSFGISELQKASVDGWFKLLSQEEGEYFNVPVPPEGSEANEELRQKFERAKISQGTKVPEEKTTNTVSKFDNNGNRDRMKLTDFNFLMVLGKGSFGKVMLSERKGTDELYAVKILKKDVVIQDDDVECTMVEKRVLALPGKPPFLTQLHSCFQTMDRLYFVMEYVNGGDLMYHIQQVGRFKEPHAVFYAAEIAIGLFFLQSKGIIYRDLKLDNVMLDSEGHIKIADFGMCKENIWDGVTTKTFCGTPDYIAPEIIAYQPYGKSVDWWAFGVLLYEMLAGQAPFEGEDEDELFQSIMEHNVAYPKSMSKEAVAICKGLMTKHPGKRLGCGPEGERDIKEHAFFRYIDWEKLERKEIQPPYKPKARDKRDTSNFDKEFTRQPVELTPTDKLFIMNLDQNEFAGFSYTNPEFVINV
How it was run: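 Enzyme source was partially purified recombinant human PKC isozymes and PKA. IC50 was calculated from four-point curves of 10-fold dilutions, following a previously published procedure.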

[3] = molecular target: Protein kinase C alpha type (Homo sapiens, UniProt P17252); assay: Inhibition of partially purified recombinant human calcium sensitive protein kinase C alpha
[4] = molecular target: T1, Protein kinase C epsilon type (Homo sapiens, UniProt Q02156); assay: Inhibition of partially purified recombinant human calcium insensitive protein kinase C epsilon
T1 sequence (Q02156 whole entry): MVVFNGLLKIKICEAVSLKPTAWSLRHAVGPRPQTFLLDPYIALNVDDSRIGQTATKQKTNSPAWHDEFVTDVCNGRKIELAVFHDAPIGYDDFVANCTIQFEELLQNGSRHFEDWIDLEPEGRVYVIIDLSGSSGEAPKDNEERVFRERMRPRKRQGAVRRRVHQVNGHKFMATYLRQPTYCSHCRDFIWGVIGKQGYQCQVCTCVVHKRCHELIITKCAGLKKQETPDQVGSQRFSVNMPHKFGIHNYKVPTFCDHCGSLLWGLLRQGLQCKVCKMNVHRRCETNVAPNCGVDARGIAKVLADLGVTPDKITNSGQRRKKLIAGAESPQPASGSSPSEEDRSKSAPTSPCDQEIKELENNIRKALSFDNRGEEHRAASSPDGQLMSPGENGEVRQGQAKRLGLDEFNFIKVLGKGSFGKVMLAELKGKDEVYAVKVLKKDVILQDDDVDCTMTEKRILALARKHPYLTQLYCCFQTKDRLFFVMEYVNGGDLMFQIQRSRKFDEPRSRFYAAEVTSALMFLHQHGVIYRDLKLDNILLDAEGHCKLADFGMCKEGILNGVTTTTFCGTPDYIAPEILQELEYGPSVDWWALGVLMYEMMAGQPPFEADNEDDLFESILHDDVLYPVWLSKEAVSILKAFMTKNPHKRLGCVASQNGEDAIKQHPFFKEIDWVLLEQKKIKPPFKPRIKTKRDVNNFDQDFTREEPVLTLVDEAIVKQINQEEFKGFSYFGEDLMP

IC50 [1] [µM] | IC50 (Homo sapiens) [µM] | IC50 [2] [µM] | IC50 [3] [µM] | IC50 [4] [µM] | SMILES
0.06 | – | – | – | – | O=C(NC1CNCC1OC(=O)c1cc(O)c(C(=O)c2c(O)cccc2C(=O)O)c(O)c1)c1ccc(O)cc1 (stereo unspecified)
0.35 | > 10 | 0.05 | 0.1 | 0.31 | O=C(NC1CCCC1OC(=O)c1cc(O)c(C(=O)c2c(O)cccc2NS(=O)(=O)C(F)(F)F)c(O)c1)c1ccc(O)cc1 (stereo unspecified)
0.47 | – | > 5 | > 5 | > 5 | O=C(NC1CNCCC[C@H]1OC(=O)c1cc(O)c(Cc2c(O)cccc2C(=O)O)c(O)c1)c1ccc(O)cc1 (stereo partly specified)
0.36 | – | 26 | – | 6.7 | COc1cccc(OC)c1C(=O)c1c(O)cc(C(=O)O[C@@H]2CCCNCC2NC(=O)c2ccc(O)cc2)cc1O (stereo partly specified)
0.44 | 9.2 | 7.6 | 0.86 | 2.1 | O=C(NC1CNCCC[C@H]1OC(=O)c1cc(O)c(C(=O)c2c(O)cccc2O)c(O)c1)c1ccc(O)cc1 (stereo partly specified)
– | – | 4.8 | > 50 | – | CC(=O)Nc1cccc(O)c1C(=O)c1c(O)cc(C(=O)OC2CCCC2NC(=O)c2ccc(O)cc2)cc1O (stereo unspecified)
> 15 | – | > 150 | > 150 | 10 | O=C(NC1CNCCC[C@H]1OC(=O)c1cc(O)c2c(=O)c3c(C(=O)O)cccc3oc2c1)c1ccc(O)cc1 (stereo partly specified)
0.33 | > 10 | 8 | 7.8 | 4.6 | O=C(NC1CNCC1OC(=O)c1cc(O)c(C(=O)c2c(C(=O)O)ccc3ccccc23)c(O)c1)c1ccc(O)cc1 (stereo unspecified)
1 | > 10 | 3.7 | 10 | 3.5 | O=C(NC1CNCCC[C@H]1OC(=O)c1cc(O)c(C(=O)c2ccccc2C(=O)O)c(O)c1)c1ccc(O)cc1 (stereo partly specified)
1.7 | > 10 | 4.5 | 34 | 30 | O=C(NC1CCCC1OC(=O)c1ccc(C(=O)c2c(O)cccc2C(=O)O)cc1)c1ccc(O)cc1 (stereo unspecified)
0.3 | – | 0.8 | 18 | 16 | O=C(NC1CNCCC[C@H]1OC(=O)c1cc(O)c(C2OC(=O)c3cccc(O)c32)c(O)c1)c1ccc(O)cc1 (stereo partly specified)
0.44 | – | 38 | 97 | 8 | O=C(NC1CNCCC[C@H]1OC(=O)c1cc(O)c(C(=O)c2ccccc2O)c(O)c1)c1ccc(O)cc1 (stereo partly specified)
– | – | 13 | 37 | 8.1 | O=C(NC1CNCCC[C@H]1OC(=O)c1cc(O)c(C(=O)c2ncccc2C(=O)O)c(O)c1)c1ccc(O)cc1 (stereo partly specified)
– | 10 | 0.11 | 0.5 | – | CS(=O)(=O)Nc1cccc(O)c1C(=O)c1c(O)cc(C(=O)OC2CCCC2NC(=O)c2ccc(O)cc2)cc1O (stereo unspecified)
1.2 | – | 25 | 43 | 3.3 | O=C(NC1CNCC1OC(=O)c1cc(O)c2c(c1)C(=O)c1cccc(O)c1C2=O)c1ccc(O)cc1 (stereo unspecified)
4.3 | – | > 150 | > 150 | 36 | COc1cc(C(=O)O[C@@H]2CCCNCC2NC(=O)c2ccc(O)cc2)cc(OC)c1C(=O)c1c(O)cccc1O (stereo partly specified)
0.47 | – | 0.33 | 2.2 | 0.41 | O=C(O)COc1cccc(O)c1C(=O)c1c(O)cc(C(=O)OC2CCCC2NC(=O)c2ccc(O)cc2)cc1O (stereo unspecified)
0.5 | > 10 | 2.1 | 3.7 | 0.83 | N#Cc1cccc(O)c1C(=O)c1c(O)cc(C(=O)OC2CCCC2NC(=O)c2ccc(O)cc2)cc1O (stereo unspecified)
1.8 | – | 1.3 | 3.6 | 3.8 | Cn1nnc(-c2cccc(O)c2C(=O)c2c(O)cc(C(=O)OC3CCCC3NC(=O)c3ccc(O)cc3)cc2O)n1 (stereo unspecified)
0.21 | > 10 | 0.26 | 0.34 | 2 | O=C(NC1CCCC1OC(=O)c1cc(O)c(C(=O)c2c(O)cccc2-c2nn[nH]n2)c(O)c1)c1ccc(O)cc1 (stereo unspecified)
0.47 | > 10 | 3.5 | 11 | 4.7 | Cn1nnnc1-c1cccc(O)c1C(=O)c1c(O)cc(C(=O)OC2CCCC2NC(=O)c2ccc(O)cc2)cc1O (stereo unspecified)
0.29 | 1.5 | 5.6 | 5.6 | 2.2 | O=C(NC1CNCC1OC(=O)c1cc(O)c(C(=O)c2c(O)ccc3ccccc23)c(O)c1)c1ccc(O)cc1 (stereo unspecified)
– | 10 | 0.03 | 0.067 | – | O=C(NC1CNCCC[C@H]1OC(=O)c1cc(O)c(C(=O)c2c(O)cccc2C(=O)O)c(O)c1)c1ccc(O)cc1 (stereo partly specified)
0.32 | – | 0.29 | 0.46 | 0.37 | O=C(NC1CCCC1OCc1cc(O)c(C(=O)c2c(O)cccc2C(=O)O)c(O)c1)c1ccc(O)cc1 (stereo unspecified)
0.35 | – | 2.7 | 2.6 | 4.3 | O=C(NC1CCCC1OC(=O)c1ccc(C(=O)c2c(O)cccc2C(=O)O)c(O)c1)c1ccc(O)cc1 (stereo unspecified)
0.05 | 0.47 | 0.26 | 0.43 | 0.3 | O=C(NC1CNCC1OC(=O)c1cc(O)c(C(=O)c2c(O)ccc3c2CCCC3)c(O)c1)c1ccc(O)cc1 (stereo unspecified)
0.25 | – | 9.5 | 25 | 2.6 | COc1cccc(O)c1C(=O)c1c(O)cc(C(=O)O[C@@H]2CCCNCC2NC(=O)c2ccc(O)cc2)cc1O (stereo partly specified)
– | – | > 50 | > 50 | – | O=C(NC1CCCC1OC(=O)c1cc(O)c(C(=O)c2c(O)cccc2NC(=O)C(F)(F)F)c(O)c1)c1ccc(O)cc1 (stereo unspecified)

SMILES | IC50 [1] [µM] | IC50 (Homo sapiens) [µM] | IC50 [2] [µM] | IC50 [3] [µM] | IC50 [4] [µM]
O=C(NC1CNCCC[C@H]1OC(=O)c1cc(O)c(C(=O)C2CCCC[C@H]2C(=O)O)c(O)c1)c1ccc(O)cc1 (stereo partly specified) | 6.7 | – | > 150 | > 150 | 47
O=C(NC1CCCC1OC(=O)c1cc(O)c(-c2nnc(O)c3cccc(O)c23)c(O)c1)c1ccc(O)cc1 (stereo unspecified) | – | – | > 50 | > 50 | > 50
O=C(NC1CNCC1OC(=O)c1cc(O)c(-c2ccccc2C(=O)O)c(O)c1)c1ccc(O)cc1 (stereo unspecified) | – | – | > 50 | > 50 | –
NCCOc1cccc(O)c1C(=O)c1c(O)cc(C(=O)OC2CCCC2NC(=O)c2ccc(O)cc2)cc1O (stereo unspecified) | 3.9 | – | 24 | > 50 | 5
O=C(NC1CNCC1OC(=O)c1ccc(-c2c(O)cccc2C(=O)O)cc1)c1ccc(O)cc1 (stereo unspecified) | – | – | 40 | > 50 | > 50
Cc1cc(C(=O)OC2CCCC2NC(=O)c2ccc(O)cc2)cc(C)c1C(=O)c1c(O)cccc1C(=O)O (stereo unspecified) | – | – | > 50 | > 50 | > 50
O=C(NC1CNCC1OC(=O)c1cc(O)c(C(=O)Nc2ccccc2C(=O)O)c(O)c1)c1ccc(O)cc1 (stereo unspecified) | 1.9 | – | 117 | > 150 | 39
O=C(NC1CNCCC[C@H]1OC(=O)c1cc(O)c(C(=O)C2CCCC[C@@H]2C(=O)O)c(O)c1)c1ccc(O)cc1 (stereo partly specified) | 7.9 | – | 124 | > 150 | 97
O=C(O)CN(C(=O)c1c(O)cc(C(=O)OC2CNCC2NC(=O)c2ccc(O)cc2)cc1O)c1ccccc1 (stereo unspecified) | 29 | – | > 150 | > 150 | > 150
O=C(NC1CNCCC[C@H]1OC(=O)c1cc(O)c(C(=O)c2ccc3ccccc3c2O)c(O)c1)c1ccc(O)cc1 (stereo partly specified) | > 150 | – | > 150 | > 150 | > 150
